This note sets out measurements from ChEMBL document CHEMBL3813618, “Polyhalogenated Indoles from the Red Alga Rhodophyllis membranacea: The First Isolation of Bromo-Chloro-Iodo Secondary Metabolites” (J Nat Prod, 2016).

One assay deals with Saccharomyces cerevisiae. The experiment in a line: Antifungal activity against Saccharomyces cerevisiae BY4741 assessed as growth inhibition. The format is functional. The essentials:
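Wild-type strain BY4741 grown in liquid synthetic complete medium with compound; cell density read at A600. Concentration giving 50% growth inhibition determined relative to untreated controls.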

Assay [1] is described as follows: Cytotoxicity against human HL60 cells assessed as cell growth inhibition after 48 hrs by MTT assay. It is filed as functional, cell-based. The settings on record: HL-60, 48 h. The essentials:
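Cell proliferation MTT assay, 48 h exposure of HL-60 promyelocytic leukemia cells to compound at various concentrations; dose-response generated relative to untreated HL-60 control cells. n = 1 or 2 independent experiments, duplicate wells per experiment.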
In general terms: Tetrazolium dyes change colour on reduction, which living cells bring about.

What is called IC50 is the concentration needed to halve the response being measured. With `O=C1Nc2cccc(Cl)c2C1=O`, the IC50 with Saccharomyces cerevisiae was greater than 61 µM. As to `Clc1[nH]c2c(Br)c(I)ccc2c1Cl`, the values for the IC50 (in assay [1]; in the assay with Saccharomyces cerevisiae) were 49 µM and 39 µM, respectively.

On to `Clc1[nH]c2c(Br)ccc(Br)c2c1Cl`, for which the IC50 in assay [1] is 28 µM; with Saccharomyces cerevisiae, 23 µM. The like results for `Brc1ccc2c(Br)c(Br)[nH]c2c1Br` were, in that order, 38 µM and 69 µM. As for `Clc1[nH]c2c(Br)c(Br)ccc2c1Cl`, the half-inhibitory concentration (IC50) in assay [1] was determined as 61 µM; in the assay with Saccharomyces cerevisiae, 63 µM. In the same order, the values of `Clc1c(Br)[nH]c2c(Br)c(Br)ccc12` are 78 µM and greater than 83 µM. The like results for `CC(=O)CC1(O)C(=O)Nc2cccc(Cl)c21` (stereo not drawn) were, in that order, 61 µM and greater than 49 µM.
